Results published in ChEMBL document CHEMBL1136715, “Modifications of the ethanolamine head in N-palmitoylethanolamine: synthesis and evaluation of new agents interfering with the metabolism of anandamide” (J Med Chem, 2003).

Assays:
[1] = biological target: Cannabinoid receptor 2 (Homo sapiens) (UniProt P34972); assay: Percent inhibition of specific binding of [3H]WIN-55212-2 towards human cannabinoid receptor 2 from Chinese hamster ovary cell membranes at the concentration of 10 uM
Procedure, shortened: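 Membranes (40 μg) from human CB2-transfected CHO cells (Ham's F12, 10% FBS, G418) were incubated with 1 nM [3H]-WIN 55,212-2 for 1 h at 30 °C in 50 mM Tris-HCl/MgCl2/EDTA, pH 7.4, with 50 μM PMSF. Bound radioligand was collected on 0.5% PEI-pretreated GF/B filters and counted by liquid scintillation.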

Rattus norvegicus [2] = species on record: Rattus norvegicus; assay: Tested for percent inhibition of AEA (N-arachidonoylethanolamine) metabolism in rat brain homogenates using [3H]anandamide as the labeled substrate at 100 uM; format: functional
[3] = biological target: Cannabinoid receptor 1 (Homo sapiens) (UniProt P21554); assay: Percent inhibition of specific binding of [3H]CP-55940 towards human cannabinoid receptor 1 from Chinese hamster ovary cell membranes at the concentration of 10 uM
Procedure, shortened: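 Membranes (40 μg) from CHO cells stably expressing human CB1 (grown in Ham's F12, 10% FBS, G418) were incubated with 1 nM [3H]-CP55,940 for 1 h at 30 °C in 50 mM Tris-HCl with MgCl2 and EDTA, pH 7.4, plus 50 μM PMSF. Nonspecific binding was defined with 10 μM HU-210. Filtration was on PEI-treated GF/B filters, followed by scintillation counting.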

Rattus norvegicus [4] = species on record: Rattus norvegicus; assay: Percent inhibition of AEA (N-arachidonoylethanolamine) metabolism in rat brain homogenates using [3H]anandamide as the labeled substrate.; format: functional; parameters: concentration or dose not given beside the values; conditions: dose or concentration not given here
Procedure, shortened: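 Rat brain membranes with test compound or ethanol carrier and [3H]-AEA (2 μM final) in 10 mM Tris-HCl, 1 mM EDTA, 1% w/v fatty-acid-free BSA, pH 7.6, for 10 min at 37 °C. Ice plus chloroform/methanol (1:1) stopped the reaction, and the methanol/buffer phase was counted with quench correction. Blanks used water in place of homogenate. Values come from at least three experiments.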

Rattus norvegicus [5] = species on record: Rattus norvegicus; assay: Inhibition of AEA (N-arachidonoylethanolamine) metabolism using rat brain homogenates at pH 9 using [3H]anandamide as the labeled substrate; format: functional; conditions: dose or concentration not given here
Procedure, shortened: (§1)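 Rat brain membranes (adult, minus cerebellum) were homogenized in 20 mM HEPES pH 7.0 with 1 mM MgCl2, washed, preincubated 15 min at 37 °C, and stored at -70 °C. Incubation was with [3H]-AEA (2 μM final) for 10 min at 37 °C at pH 6 or pH 9. Chloroform/methanol stopped the reaction, and [3H]-ethanolamine in the aqueous phase was counted. pI50 and maximal inhibition came from 3–5 experiments (three homogenate preparations) over 3–100 μM (seven concentrations).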

Rattus norvegicus [6] = species on record: Rattus norvegicus; assay: Inhibition of AEA (N-arachidonoylethanolamine) metabolism using rat brain homogenates at pH 6 using [3H]-anandamide as the labeled substrate; format: functional; conditions: dose or concentration not given here; procedure, shortened: as §1
Rattus norvegicus [7] = species on record: Rattus norvegicus; assay: Inhibition of AEA (N-arachidonoylethanolamine) metabolism using rat brain homogenates at pH 6 and at the concentration of 50 uM using [3H]anandamide as the labeled substrate; format: functional

Sequence of Cannabinoid receptor 1 (Homo sapiens) (P21554 whole entry): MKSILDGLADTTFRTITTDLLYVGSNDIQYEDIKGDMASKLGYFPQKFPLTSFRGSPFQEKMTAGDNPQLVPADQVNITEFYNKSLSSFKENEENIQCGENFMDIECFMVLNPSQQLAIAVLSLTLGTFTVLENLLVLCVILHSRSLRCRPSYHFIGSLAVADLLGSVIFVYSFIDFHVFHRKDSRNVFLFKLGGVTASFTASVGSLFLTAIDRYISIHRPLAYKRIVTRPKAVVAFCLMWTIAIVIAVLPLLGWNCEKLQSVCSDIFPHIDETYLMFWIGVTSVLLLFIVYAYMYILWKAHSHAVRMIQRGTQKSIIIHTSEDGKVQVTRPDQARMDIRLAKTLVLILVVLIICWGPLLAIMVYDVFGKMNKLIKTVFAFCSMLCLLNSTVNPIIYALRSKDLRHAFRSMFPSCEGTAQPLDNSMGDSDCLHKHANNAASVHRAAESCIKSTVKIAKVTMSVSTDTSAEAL
Sequence of Cannabinoid receptor 2 (Homo sapiens) (P34972 whole entry): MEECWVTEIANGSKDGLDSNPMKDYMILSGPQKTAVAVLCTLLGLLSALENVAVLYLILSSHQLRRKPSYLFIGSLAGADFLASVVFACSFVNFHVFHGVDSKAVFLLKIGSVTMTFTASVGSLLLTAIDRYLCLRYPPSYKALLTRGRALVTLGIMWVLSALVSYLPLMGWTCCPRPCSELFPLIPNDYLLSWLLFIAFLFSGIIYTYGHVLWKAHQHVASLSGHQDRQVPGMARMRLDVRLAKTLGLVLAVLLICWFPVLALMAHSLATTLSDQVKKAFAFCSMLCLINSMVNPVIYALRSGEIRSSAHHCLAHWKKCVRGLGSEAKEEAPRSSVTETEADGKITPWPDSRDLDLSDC

| Structure (SMILES) | inhibition [1] [%] | inhibition (Rattus norvegicus [2]) [%] | inhibition [3] [%] | inhibition (Rattus norvegicus [4]) [%] | inhibition (Rattus norvegicus [5]) [%] | inhibition (Rattus norvegicus [6]) [%] | inhibition (Rattus norvegicus [7]) [%] |
| --- | --- | --- | --- | --- | --- | --- | --- |
| CCCCCCCCCCCCCCCC(=O)NCCc1ccccc1 | 1.3 | 19 | 22.8 |  |  |  |  |
| CCCCCCCCCCCCCCCC(=O)NC1CCCC1 | 9.5 | 43 | 27.1 |  |  |  |  |
| CCCCCCCCCCCCCCCC(=O)NCCCCl | 14.3 |  | 30.6 | 27 |  |  |  |
| CCCCCCCCCCCCCCCC(=O)NOC | 5.2 |  | 18.1 | 46 |  |  |  |
| CCCCCCCCCCCCCCCC(=O)NCC(=O)OC | 4.1 |  | 7.3 | 100 | 100 | 75 |  |
| CCCCCCCCCCCCCCCC(=O)Nc1ccc2ccccc2c1 | 0.1 |  | 0.7 | 28 |  |  |  |
| CCCCCCCCCCCCCCCC(=O)NCCC | 6.1 |  | 14.4 | 49 |  |  |  |
| CCCCCCCCCCCCCCCC(=O)NCCCl | 13.5 |  | 25.2 | 48 |  |  |  |
| CCCCCCCCCCCCCCCC(=O)NCCCC | 12.9 |  | 19.6 | 24 |  |  |  |
| CCCCCCCCCCCCCCCNC(=O)COC(C)=O | 6 |  | 16 | 87 |  |  |  |
| CCCCCCCCCCCCCCCC(=O)NCCO |  |  |  | 78 | 100 | 62 |  |
| CCCCCCCCCCCCCCCC(=O)N1CCOCC1 | 4.2 | 6 | 15.5 |  |  |  |  |
| CCCCCCCCCCCCCCCC(=O)N(CC)CC | 2.7 | 2 | 3.3 |  |  |  |  |
| CCCCCCCCCCCCCCCC(=O)NCCBr | 15.1 |  | 35.8 | 41 |  |  |  |
| CCCCCCCCCCCCCCCC(=O)Nc1ccccc1C | 6.5 |  | 4.9 | 31 |  |  |  |
| CCCCCCCCCCCCCCCC(=O)Nc1ccc(O)cc1 | 5 | 55 | 44.8 |  |  |  |  |
| CCCCCCCCCCCCCCCC(=O)NCC | 10 |  | 2.8 | 72 |  |  |  |
| CCCCCCCCCCCCCCCC(=O)NCc1ccc(OC)cc1 | 3.7 | 29 | 25.4 |  |  |  |  |
| CCCCCCCCCCCCCCCC(=O)NCc1ccc(C)cc1 | 0.7 |  | 4.8 | 100 |  |  |  |

| Structure (SMILES) | inhibition [1] [%] | inhibition (Rattus norvegicus [2]) [%] | inhibition [3] [%] | inhibition (Rattus norvegicus [4]) [%] | inhibition (Rattus norvegicus [5]) [%] | inhibition (Rattus norvegicus [6]) [%] | inhibition (Rattus norvegicus [7]) [%] |
| --- | --- | --- | --- | --- | --- | --- | --- |
| CCCCCCCCCCCCCCCC(=O)NC(c1ccccc1)c1ccccc1 | 1.1 | 0 | 2.2 |  |  |  |  |
| CCCCCCCCCCCCCCCC(=O)NCC(C)C | 8.9 |  | 18.5 | 6 |  |  |  |
| C=CCNC(=O)CCCCCCCCCCCCCCC | 7.8 |  | 13.3 | 67 |  |  |  |
| CCCCCCCCCCCCCCCC(=O)NCCCO | 6.4 |  | 15 | 61 | 81 | 45 |  |
| CCCCCCCCCCCCCCCC(=O)Nc1ccc(Cl)cc1 | 7.4 |  | 11.1 | 11 |  |  |  |
| CCCCCCCCCCCCCCCC(=O)NC1CC1 | 16.3 |  | 12.8 | 57 |  |  |  |
| CCCCCCCCCCCCCCCC(=O)N(C)C | 6.4 | 30 | 0.3 |  |  |  |  |
| CCCCCCCCCCCCCCCC(=O)NC(C)(C)CO | 6.7 |  | 15.7 | 0 |  |  |  |
| CCCCCCCCCCCCCCCC(=O)Nc1ccccc1 | 0.5 |  | 2.8 | 18 |  |  |  |
| CCCCCCCCCCCCCCCC(=O)Nc1ccc(C)cc1 | 6.5 | 0 | 2.8 |  |  |  |  |
| CCCCCCCCCCCCCCCC(=O)Nc1cccc(O)c1 | 3.9 | 51 | 40.9 |  |  |  |  |
| CCCCCCCCCCCCCCCC(=O)NCCF | 3.9 | 6 | 8.2 |  |  |  |  |
| CCCCCCCCCCCCCCCC(=O)NC(C)C |  |  |  | 61 | 39 |  | 4 |
| CCCCCCCCCCCCCCCC(=O)NC |  |  | 2.5 | 100 |  |  |  |
| CCCCCCCCCCCCCCCC(=O)NC1CCCCC1 |  | 11 |  |  |  |  |  |
| CCCCCCCCCCCCCCCC(N)=O | 12.9 |  | 11.7 | 51 |  |  |  |
| CCCCCCCCCCCCCCCC(=O)Nc1ccccc1O | 2.7 | 53 | 10.8 |  |  |  |  |
| CCCCCCCCCCCCCCCC(=O)NC(C)(C)C | 2 |  | 24.6 | 0 |  |  |  |
